ChEMBL document CHEMBL1146382, “Design and synthesis of BACE1 inhibitors containing a novel norstatine derivative (2R,3R)-3-amino-2-hydroxy-4-(phenylthio)butyric acid” (Bioorg Med Chem Lett, 2007)
Numbered stars: 1 amine (or outer) side, 2 acyl side, 3 side chain; on linkers, the order of the positions; unused ones are H or OH. Square brackets hold non-standard residues; d marks the D form. Peptide text beside a SMILES is read from it. β3hPhe(2R-OH) = O=C([C@H](O)[C@H](Cc1ccccc1)N[*:1])[*:2]; X1 = O=C([C@H](O)[C@H](CSc1ccccc1)N[*:1])[*:2]

Assays:
[1] = target: Beta-secretase 1 (Homo sapiens) (UniProt P56817); experiment: Inhibition of human recombinant BACE1 at 2 uM
Beta-secretase 1 (Homo sapiens), sequence (P56817 whole entry): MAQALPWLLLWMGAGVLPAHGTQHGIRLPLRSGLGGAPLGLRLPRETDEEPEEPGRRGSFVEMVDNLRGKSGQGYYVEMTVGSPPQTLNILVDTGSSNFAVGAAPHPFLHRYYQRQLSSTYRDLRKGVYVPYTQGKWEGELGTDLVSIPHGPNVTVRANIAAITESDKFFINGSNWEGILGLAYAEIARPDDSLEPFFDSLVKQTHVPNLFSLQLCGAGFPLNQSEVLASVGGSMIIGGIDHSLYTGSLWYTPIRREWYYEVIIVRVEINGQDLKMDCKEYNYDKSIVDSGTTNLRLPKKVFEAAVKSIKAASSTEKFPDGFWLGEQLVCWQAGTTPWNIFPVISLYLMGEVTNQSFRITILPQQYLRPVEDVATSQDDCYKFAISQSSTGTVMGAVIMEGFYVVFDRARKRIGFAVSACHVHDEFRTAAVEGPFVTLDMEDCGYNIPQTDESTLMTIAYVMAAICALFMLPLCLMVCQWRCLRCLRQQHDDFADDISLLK
Outline: (§1)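 Recombinant human BACE1 enzymatic assay. Inhibition is expressed as the percent decrease in substrate cleaved by the enzyme.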

[2] = target: Beta-secretase 1 (Homo sapiens) (UniProt P56817); experiment: Inhibition of human recombinant BACE1 at 0.2 uM; outline: as §1

inhibition [1] [%] | inhibition [2] [%] | Compound
98 | 80 | CC(C)C[C@H](NC(=O)[C@@H](NC(=O)[C@@H](N)CNC(=O)c1cc(N)cc(C(=O)O)c1)C(C)C)C(=O)N[C@@H](Cc1ccccc1)[C@@H](O)C(=O)Nc1cccc(C(=O)O)c1
69 |  | CC(C)C[C@H](NC(=O)[C@@H](NC(=O)[C@@H](N)CCC(=O)O)C(C)C)C(=O)N[C@@H](CSc1ccccc1)[C@@H](O)C(=O)N[C@@H](CC(=O)O)C(=O)O (H-EVL[X1]D-OH)
 | 32 | CC(C)C[C@H](NC(=O)[C@@H](NC(=O)[C@@H](N)CCC(=O)O)C(C)C)C(=O)N[C@@H](Cc1ccccc1)[C@@H](O)C(=O)N[C@@H](CC(=O)O)C(=O)N[C@@H](C)C(=O)N[C@@H](CCC(=O)O)C(=O)N[C@@H](Cc1ccccc1)C(=O)O (H-EVL[β3hPhe(2R-OH)]DAEF-OH)
99 | 86 | CC(C)C[C@H](NC(=O)[C@@H](NC(=O)[C@@H](N)CNC(=O)c1cc(N)cc(C(=O)O)c1)C(C)C)C(=O)N[C@@H](CSc1ccccc1)[C@@H](O)C(=O)Nc1cccc(C(=O)O)c1
82 | 34 | CC(C)C[C@H](NC(=O)[C@@H](NC(=O)[C@@H](N)CCC(=O)O)C(C)C)C(=O)N[C@@H](CSc1ccccc1)[C@@H](O)C(=O)N[C@@H](CC(=O)O)C(=O)N[C@@H](C)C(=O)N[C@@H](CCC(=O)O)C(=O)N[C@@H](Cc1ccccc1)C(=O)O (H-EVL[X1]DAEF-OH)
96 | 57 | CC(C)C[C@H](NC(=O)[C@@H](NC(=O)[C@@H](N)CCC(=O)O)C(C)C)C(=O)N[C@@H](CSc1ccccc1)[C@@H](O)C(=O)Nc1cccc(C(=O)O)c1
